Blank lines part the entries; values can stand above or below the compound they belong to. Calls of active or inactive are those of the source. No cut-off for these calls is given here.
Assays:
[1] = Growth inhibition of human HBC4 cells after 48 hrs by sulforhodamine B assay; assay type: functional; details: HBC4, 48 h
Outline: (§1)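 Tested in the JFCR39 panel of 39 human cancer cell lines. Cells were exposed to compound for 48 h, and growth was measured as the change in total cellular protein by sulforhodamine B colorimetry. GI50 (molar concentration for 50% growth inhibition) was calculated by a previously reported method. Fingerprints were plotted as log differences of each line's GI50 from the panel mean.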

[2] = Growth inhibition of human BSY1 cells after 48 hrs by sulforhodamine B assay; assay type: functional; details: BSY-1, 48 h; outline: as §1
[3] = Growth inhibition of human HBC5 cells after 48 hrs by sulforhodamine B assay; assay type: functional; details: HBC5, 48 h; outline: as §1
[4] = test system: MCF7; assay: Growth inhibition of human MCF7 cells after 48 hrs by sulforhodamine B assay; assay type: functional; details: MCF7, 48 h; outline: as §1
[5] = Growth inhibition of human MDA-MB-23 cells after 48 hrs by sulforhodamine B assay; assay type: functional; details: MDA-MB-23, 48 h, read-out: pGI50 (converted); outline: as §1
[6] = test system: U-251; assay: Growth inhibition of human U251 cells after 48 hrs by sulforhodamine B assay; assay type: functional; details: U-251, 48 h; outline: as §1
[7] = test system: SF-268; assay: Growth inhibition of human SF268 cells after 48 hrs by sulforhodamine B assay; assay type: functional; details: SF-268, 48 h; outline: as §1
[8] = test system: SF-295; assay: Growth inhibition of human SF295 cells after 48 hrs by sulforhodamine B assay; assay type: functional; details: SF-295, 48 h; outline: as §1
[9] = test system: SF-539; assay: Growth inhibition of human SF539 cells after 48 hrs by sulforhodamine B assay; assay type: functional; details: SF-539, 48 h; outline: as §1
[10] = test system: SNB-75; assay: Growth inhibition of human SNB75 cells after 48 hrs by sulforhodamine B assay; assay type: functional; details: SNB-75, 48 h; outline: as §1
[11] = test system: SNB-78; assay: Growth inhibition of human SNB78 cells after 48 hrs by sulforhodamine B assay; assay type: functional; details: SNB-78, 48 h; outline: as §1
[12] = test system: HCC 2998; assay: Growth inhibition of human HCC2998 cells after 48 hrs by sulforhodamine B assay; assay type: functional; details: HCC 2998, 48 h, read-out: pGI50 (converted); outline: as §1
[13] = test system: KM12; assay: Growth inhibition of human KM12 cells after 48 hrs by sulforhodamine B assay; assay type: functional; details: KM12, 48 h; outline: as §1
[14] = test system: HT-29; assay: Growth inhibition of human HT-29 cells after 48 hrs by sulforhodamine B assay; assay type: functional; details: HT-29, 48 h; outline: as §1
[15] = test system: NCI-H23; assay: Growth inhibition of human NCI-H23 cells after 48 hrs by sulforhodamine B assay; assay type: functional; details: NCI-H23, 48 h; outline: as §1
[16] = test system: NCI-H226; assay: Growth inhibition of human NCI-H226 cells after 48 hrs by sulforhodamine B assay; assay type: functional; details: NCI-H226, 48 h; outline: as §1
[17] = test system: NCI-H522; assay: Growth inhibition of human NCI-H522 cells after 48 hrs by sulforhodamine B assay; assay type: functional; details: NCI-H522, 48 h; outline: as §1
[18] = test system: NCI-H460; assay: Growth inhibition of human NCI-H460 cells after 48 hrs by sulforhodamine B assay; assay type: functional; details: NCI-H460, 48 h; outline: as §1
[19] = test system: A549; assay: Growth inhibition of human A549 cells after 48 hrs by sulforhodamine B assay; assay type: functional; details: A549, 48 h; outline: as §1
[20] = test system: DMS-273; assay: Growth inhibition of human DMS273 cells after 48 hrs by sulforhodamine B assay; assay type: functional; details: DMS-273, 48 h; outline: as §1
[21] = test system: DMS-114; assay: Growth inhibition of human DMS114 cells after 48 hrs by sulforhodamine B assay; assay type: functional; details: DMS-114, 48 h; outline: as §1
[22] = test system: LOX IMVI; assay: Growth inhibition of human LOXIMVI cells after 48 hrs by sulforhodamine B assay; assay type: functional; outline: as §1
[23] = test system: OVCAR-3; assay: Growth inhibition of human OVCAR-3 cells after 48 hrs by sulforhodamine B assay; assay type: functional; details: OVCAR-3, 48 h; outline: as §1
[24] = test system: OVCAR-4; assay: Growth inhibition of human OVCAR4 cells after 48 hrs by sulforhodamine B assay; assay type: functional; details: OVCAR-4, 48 h; outline: as §1
[25] = test system: OVCAR-5; assay: Growth inhibition of human OVCAR5 cells after 48 hrs by sulforhodamine B assay; assay type: functional; details: OVCAR-5, 48 h; outline: as §1
[26] = test system: OVCAR-8; assay: Growth inhibition of human OVCAR8 cells after 48 hrs by sulforhodamine B assay; assay type: functional; details: OVCAR-8, 48 h; outline: as §1
[27] = test system: SK-OV-3; assay: Growth inhibition of human SKOV3 cells after 48 hrs by sulforhodamine B assay; assay type: functional; details: SK-OV-3, 48 h; outline: as §1
[28] = Growth inhibition of human RXF631L cells after 48 hrs by sulforhodamine B assay; assay type: functional; details: RXF 631, 48 h; outline: as §1
[29] = test system: ACHN; assay: Growth inhibition of human ACHN cells after 48 hrs by sulforhodamine B assay; assay type: functional; outline: as §1
[30] = test system: St-4; assay: Growth inhibition of human St-4 cells after 48 hrs by sulforhodamine B assay; assay type: functional; details: St-4, 48 h; outline: as §1
[31] = Growth inhibition of human MKN1 cells after 48 hrs by sulforhodamine B assay; assay type: functional; details: MKN-1, 48 h; outline: as §1
[32] = test system: MKN-7; assay: Growth inhibition of human MKN7 cells after 48 hrs by sulforhodamine B assay; assay type: functional; details: MKN-7, 48 h; outline: as §1
[33] = test system: MKN-28; assay: Growth inhibition of human MKN28 cells after 48 hrs by sulforhodamine B assay; assay type: functional; details: MKN-28, 48 h; outline: as §1
[34] = test system: MKN-45; assay: Growth inhibition of human MKN45 cells after 48 hrs by sulforhodamine B assay; assay type: functional; details: MKN-45, 48 h; outline: as §1
[35] = test system: MKN-74; assay: Growth inhibition of human MKN74 cells after 48 hrs by sulforhodamine B assay; assay type: functional; details: MKN-74, 48 h; outline: as §1
[36] = test system: DU-145; assay: Growth inhibition of human DU145 cells after 48 hrs by sulforhodamine B assay; assay type: functional; details: DU-145, 48 h, read-out: pGI50 (converted); outline: as §1
[37] = test system: PC-3; assay: Growth inhibition of human PC3 cells after 48 hrs by sulforhodamine B assay; assay type: functional; details: PC-3, 48 h; outline: as §1
[38] = test system: HCT-15; assay: Growth inhibition of human HCT15 cells after 48 hrs by sulforhodamine B assay; assay type: functional; details: HCT-15, 48 h; outline: as §1
[39] = test system: HCT-116; assay: Growth inhibition of human HCT116 cells after 48 hrs by sulforhodamine B assay; assay type: functional; details: HCT-116, 48 h; outline: as §1
[40] = target: ABC-type oligopeptide transporter ABCB9 (Homo sapiens) (UniProt Q9NP78); assay: Effect on human GFP-tagged TAPL-mediated cellular uptake expressed in CHO-K1 cells assessed as localization to endoplasmic reticulum at 10 uM after 5 hrs using ER-Tracker red staining by confocal laser scanning microscopic analysis; assay type: cell-based
Outline: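 CHO-K1 cells were cultured two days at 37 °C in Ham's F12 with 7% fetal calf serum. They were loaded with 10 µM dansyl probe in medium for 5 h, washed five times, then stained with ER-Tracker Red. Live confocal imaging used 405 nm excitation for dansyl and 559 nm for the tracker, with overlap of signals assessed. Samples were run in duplicate.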

[41] = Cytotoxicity against CHOK1 cells at 10 uM after 24 hrs; assay type: cell-based, Cricetulus griseus; details: chinese hamster, cho-k1, 24 h
Outline: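 CHO-K1 cells were grown two days at 37 °C in Ham's F12 with 7% fetal calf serum in glass-bottomed dishes. They were exposed to 10 µM probe for 5 h, washed, and imaged. Dishes were then incubated a further 24 h. Toxicity was judged by microscopic inspection for desquamated or suspended cells.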

[42] = target: ABC-type oligopeptide transporter ABCB9 (Homo sapiens) (UniProt Q9NP78); assay: Effect on human GFP-tagged TAPL-mediated cellular uptake expressed in CHO-K1 cells assessed as localization to lysosome at 10 uM after 5 hrs by confocal laser scanning microscopic analysis

Chain of ABC-type oligopeptide transporter ABCB9 (Homo sapiens) (Q9NP78 whole entry): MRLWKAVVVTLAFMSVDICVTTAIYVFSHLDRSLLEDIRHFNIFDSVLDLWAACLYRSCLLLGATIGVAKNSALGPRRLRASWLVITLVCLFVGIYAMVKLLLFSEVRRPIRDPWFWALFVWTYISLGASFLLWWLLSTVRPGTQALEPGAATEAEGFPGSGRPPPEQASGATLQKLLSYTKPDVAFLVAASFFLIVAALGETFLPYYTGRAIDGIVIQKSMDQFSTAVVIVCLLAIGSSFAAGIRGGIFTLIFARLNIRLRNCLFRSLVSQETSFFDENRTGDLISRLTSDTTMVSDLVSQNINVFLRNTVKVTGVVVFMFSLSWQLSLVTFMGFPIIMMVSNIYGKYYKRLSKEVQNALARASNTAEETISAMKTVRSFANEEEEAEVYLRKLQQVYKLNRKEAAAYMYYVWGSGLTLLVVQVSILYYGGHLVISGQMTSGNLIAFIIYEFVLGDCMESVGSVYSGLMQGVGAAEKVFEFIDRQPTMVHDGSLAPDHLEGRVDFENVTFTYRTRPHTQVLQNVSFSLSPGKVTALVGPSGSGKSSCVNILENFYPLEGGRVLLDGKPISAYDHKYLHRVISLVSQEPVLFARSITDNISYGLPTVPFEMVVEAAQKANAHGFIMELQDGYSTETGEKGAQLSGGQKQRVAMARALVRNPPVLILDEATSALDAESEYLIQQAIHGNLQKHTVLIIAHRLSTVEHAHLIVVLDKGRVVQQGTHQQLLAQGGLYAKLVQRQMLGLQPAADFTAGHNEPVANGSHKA

SMILES: CCCCCCCCCCCC[C@@H](O)[C@H]1CC[C@H]([C@H](O)CCCCCCCCCCCCC2=C[C@H](C)OC2=O)O1 [REL-SOLAMIN]
GI50 [1]: > 100 µM | GI50 [2]: > 100 µM | GI50 [3]: > 100 µM | GI50 [4]: 70.8 µM | GI50 [5]: > 100 µM | GI50 [6]: > 100 µM | GI50 [7]: > 100 µM | GI50 [8]: > 100 µM | GI50 [9]: > 100 µM | GI50 [10]: > 100 µM | GI50 [11]: > 100 µM | GI50 [12]: > 100 µM | GI50 [13]: > 100 µM | GI50 [14]: > 100 µM | GI50 [15]: 72.4 µM | GI50 [16]: > 100 µM | GI50 [17]: 57.5 µM | GI50 [18]: > 100 µM | GI50 [19]: > 100 µM | GI50 [20]: > 100 µM | GI50 [21]: 4.37 µM | GI50 [22]: 29.5 µM | GI50 [23]: > 100 µM | GI50 [24]: > 100 µM | GI50 [25]: > 100 µM | GI50 [26]: > 100 µM | GI50 [27]: > 100 µM | GI50 [28]: > 100 µM | GI50 [29]: > 100 µM | GI50 [30]: > 100 µM | GI50 [31]: > 100 µM | GI50 [32]: 12.9 µM | GI50 [33]: 14.1 µM | GI50 [34]: > 100 µM | GI50 [35]: > 100 µM | GI50 [36]: > 100 µM | GI50 [37]: > 100 µM | GI50 [38]: > 100 µM | GI50 [39]: > 100 µM

Activity [40]: Active | GI50 [4]: 6.03 µM | GI50 [6]: > 100 µM | GI50 [12]: > 100 µM | GI50 [14]: > 100 µM | GI50 [15]: 3.47 µM | GI50 [16]: 29.5 µM | GI50 [17]: 4.9 µM | GI50 [18]: > 100 µM | GI50 [19]: > 100 µM | GI50 [23]: > 100 µM | GI50 [24]: > 100 µM | GI50 [25]: > 100 µM | GI50 [26]: > 100 µM | GI50 [27]: > 100 µM | GI50 [29]: > 100 µM | GI50 [32]: 0.0398 µM | GI50 [33]: 0.0692 µM | GI50 [34]: > 100 µM | GI50 [35]: 1.55 µM | GI50 [36]: > 100 µM | GI50 [37]: 81.3 µM | GI50 [38]: > 100 µM | GI50 [39]: 8.91 µM | Activity [42]: inactive
SMILES: C[C@H]1C=C(CCCCCCCCCCCC[C@@H](O)[C@H]2CC[C@H]([C@H](O)CCCCCCCCCNS(=O)(=O)c3cccc4c(N(C)C)cccc34)O2)C(=O)O1
Activity [41]: Non-toxic | GI50 [1]: > 100 µM | GI50 [2]: > 100 µM | GI50 [3]: > 100 µM | GI50 [5]: > 100 µM | GI50 [7]: > 100 µM | GI50 [8]: 0.513 µM | GI50 [9]: > 100 µM | GI50 [10]: > 100 µM | GI50 [11]: > 100 µM | GI50 [13]: > 100 µM | GI50 [20]: > 100 µM | GI50 [21]: 0.0234 µM | GI50 [22]: > 100 µM | GI50 [28]: > 100 µM | GI50 [30]: > 100 µM | GI50 [31]: > 100 µM
